Measurements from PMC4207547 (Journal of Medicinal Chemistry, 2014).
“Also recorded” adds a separate entry of the source.

What was measured:
CXCR1 and CXCR2 = assay: CXCL8-stimulated Ca2+ flux in hPMNs; assay type: cell-based, human; conditions: 1 μM compound
Summary of the method: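 Human PMNs isolated from blood by dextran sedimentation, Histopaque 1077 gradient and hypotonic red-cell lysis (>95% pure, >98% viable). Cells loaded with FLIPR Calcium 3 dye in Ca2+/Mg2+-free HBSS with 10 mM HEPES plus test compound or DMSO (1% final), 37 °C, 30 min. They were then pelleted and resuspended in HBSS with Ca2+/Mg2+, and compound was re-added at the same concentration. Fluorescence was read at 10^5 cells/well: 15 s basal, then agonist injected.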

C5a-induced Ca2+ flux = C5a-induced Ca2+ flux in hPMNs; assay type: cell-based, human; conditions: for effect on C5a-induced Ca2+ flux, in words: hPMNs, concentrations up to 5 μM
Summary of the method: (§1)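 Human PMNs were isolated from healthy donor blood by dextran sedimentation, Histopaque 1077 gradient and hypotonic red cell lysis (>95% pure, >98% viable). Cells were dye-loaded (FLIPR Calcium 3) in Ca/Mg-free HBSS with 10 mM HEPES plus test compound or 1% DMSO for 30 min at 37 °C. They were then resuspended in HBSS+ with compound re-added, at 10^5 cells/well. Agonist final: C5a 50 nM, fMLF 10 nM. Fluorescence (ex 485/em 525 nm) was read every 5 s for 240–500 s at room temperature, max–min as % of DMSO control.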

PAF-induced Ca2+ flux = PAF-induced Ca2+ flux in hPMNs; assay type: cell-based, human; conditions: for effect on PAF-induced Ca2+ flux, in words: hPMNs, concentrations up to 5 μM
fMLF-induced Ca2+ flux = fMLF-induced Ca2+ flux in hPMNs; assay type: cell-based, human; conditions: for effect on fMLF-induced Ca2+ flux, in words: hPMNs, concentrations up to 5 μM
Summary of the method: as §1

CXCR2 [1] = molecular target: T1, CXCR2 (Homo sapiens, UniProt P25025); assay: Competition [125I]-CXCL8 binding assay, HEK293-hCXCR2 membranes; conditions: up to 10 μM compound, 25 pM radioligand
T1 sequence (P25025 1-360): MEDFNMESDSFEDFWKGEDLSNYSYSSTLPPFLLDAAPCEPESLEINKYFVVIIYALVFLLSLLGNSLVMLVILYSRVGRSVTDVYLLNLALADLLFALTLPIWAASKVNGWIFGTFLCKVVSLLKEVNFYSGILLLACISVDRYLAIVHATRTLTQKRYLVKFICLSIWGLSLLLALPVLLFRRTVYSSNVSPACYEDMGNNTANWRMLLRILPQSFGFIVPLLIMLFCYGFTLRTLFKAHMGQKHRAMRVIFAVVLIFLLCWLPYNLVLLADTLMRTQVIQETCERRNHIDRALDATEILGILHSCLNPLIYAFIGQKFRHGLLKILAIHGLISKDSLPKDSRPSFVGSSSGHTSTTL

CXCR2 [2] = molecular target: T1, CXCR2; assay: CXCR2 cell surface expression by flow cytometry in HEK293 cells; assay type: cell-based; conditions: 10 μM, 60 min exposure
Summary of the method: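 Stable HEK293-CXCR2 cells were pretreated with 1% DMSO vehicle or test compound for 60 min; untransfected HEK293 served as negative isotype control. Cells were stained with PE-conjugated anti-human CXCR2 mouse monoclonal (1:100) at 4 °C for 60 min, washed, and fixed in 2% formaldehyde/PBS. PE signal was quantified by flow cytometry; data representative of three independent experiments.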

[3] = tested on: CXCR2-mediated phosphorylation of ERK1/2; assay: CXCL8-induced ERK1/2 phosphorylation in HEK293 cells expressing CXCR2; assay type: cell-based, human; conditions: 10 μM compound, CXCL8 100 ng/mL, 0–30 min
Summary of the method: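 G418-selected HEK293 pool stably expressing human CXCR2, 5 × 10^6 cells per 60 mm plate. […] Lysis was at 0, 5, 15 and 30 min in SDS/deoxycholate/Triton buffer with PMSF, aprotinin and leupeptin. Phospho-ERK1/2 and total ERK1/2 were detected by Western blot.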

male CD1 Swiss mice = assay: Murine air-pouch model of inflammation; assay type: in vivo, mouse; conditions: 0.2 mg/kg iv, 3 h before 2% carrageenan; vs positive control cohort, p < 0.01
Summary of the method: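 Dorsal air pouch in 10–15-week-old male CD1 Swiss mice: 2 mL air sc, reinflated with 1.5 mL next day. Test compound (0.02 or 0.20 mg/kg) in PEG400:DMF:saline 20:20:80, or vehicle, was given iv by tail vein, n = 5 per cohort. After 3 h, 1 mL PBS or 2% carrageenan in PBS was injected into the pouch. Pouch fluid plus a 2 mL PBS wash was collected 4 h later; cells were counted by trypan blue on a hemocytometer. Student's t-test vs carrageenan/vehicle cohort.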

IC50 (C5a-induced Ca2+ flux; Homo sapiens, read-out: IC50, C5a-induced Ca2+ flux): > 5 µM
IC50 (PAF-induced Ca2+ flux; Homo sapiens, read-out: IC50, PAF-induced Ca2+ flux): > 5 µM
IC50 (fMLF-induced Ca2+ flux; Homo sapiens, read-out: IC50, fMLF-induced Ca2+ flux): > 5 µM
competition of [125I]-CXCL8 binding to CXCR2 membranes, in words (CXCR2 [1]): failed to compete
competition of [125I]-CXCL8 binding to CXCR2 membranes, in words (CXCR2 [1]; listed as SX-517): unable to compete
effect on cell surface expression of CXCR2, in words (CXCR2 [2]): did not significantly alter
Structure (SMILES): O=C(Nc1ccc(F)cc1)c1ccc(SCc2ccccc2B(O)O)nc1 [Compound 7, 2-((5-(4-Fluorophenylcarbamoyl)pyridin-2-ylthio)methyl)phenylboronic acid]
effect on CXCL8-stimulated Ca2+ flux, in words (CXCR1 and CXCR2): completely eliminate
effect on C5a-induced Ca2+ flux, in words (C5a-induced Ca2+ flux): failed to inhibit; also recorded: no inhibition
effect on C5a-induced Ca2+ flux, in words (C5a-induced Ca2+ flux; listed as SX-517): no effect
effect on PAF-induced Ca2+ flux, in words (PAF-induced Ca2+ flux): failed to inhibit; also recorded: no inhibition
effect on PAF-induced Ca2+ flux, in words (PAF-induced Ca2+ flux; listed as SX-517): no effect
effect on fMLF-induced Ca2+ flux, in words (fMLF-induced Ca2+ flux): failed to inhibit; also recorded: no inhibition
effect on fMLF-induced Ca2+ flux, in words (fMLF-induced Ca2+ flux; listed as SX-517): no effect
effect on CXCL8-induced ERK1/2 phosphorylation, in words [3]: completely blocked; also recorded: directly antagonized
effect on CXCL8-induced ERK1/2 phosphorylation, in words ([3]; listed as SX-517): antagonized
total cell count in inflammatory pouch infiltrate, in words (male CD1 Swiss mice): significant reduction; also recorded: significantly reduced
